The entries come from a sample that favours hits as a whole.
GASC1 inh = blocks human GASC-1 (KDM4C) demethylase activity; inhibition, % at 12.5 µM; AID 720574; 0.15% of 96,000 active; GST-KDM4C 2-372, H3K9me3 peptide, LANCE TR-FRET; Q9H3R0;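 active means mean replicate inhibition above about 25%, with at least 55% of replicates also reaching it, limit read from the data, passing the limit was not always enough; inconclusive means only one of those two conditions met; inactive means neither condition met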
Target sequence (Q9H3R0 2-372 limits assumed): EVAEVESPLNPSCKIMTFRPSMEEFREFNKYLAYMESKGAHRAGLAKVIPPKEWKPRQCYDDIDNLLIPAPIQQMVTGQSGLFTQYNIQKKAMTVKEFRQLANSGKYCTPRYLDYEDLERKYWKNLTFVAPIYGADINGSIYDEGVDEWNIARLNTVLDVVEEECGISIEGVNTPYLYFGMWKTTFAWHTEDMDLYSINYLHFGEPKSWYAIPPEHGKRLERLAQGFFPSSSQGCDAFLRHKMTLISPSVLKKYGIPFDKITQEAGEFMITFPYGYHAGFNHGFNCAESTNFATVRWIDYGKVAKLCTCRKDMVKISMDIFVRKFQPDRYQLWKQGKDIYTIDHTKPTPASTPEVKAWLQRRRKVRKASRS
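Material: GST-tagged GASC-1 (JMJD2C) catalytic fragment, aa 2-372 / Quantity: enzyme final amount 10 nM / Medium: HEPES buffer, pH 7.5, plus ascorbate / Doses: one test concentration per compound / Incubation: 30 min reaction, 60 min detection, RT / Measured by: LANCE TR-FRET / Read-out: inhibition from TR-FRET ratio decrease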
T cruzi growth-1 = inhibitors of T. cruzi proliferation; T. cruzi beta-gal in NIH3T3, GalScreen luminescence, 90 h; inhibition, % at 8.34 µM; 5.9% of 77,000 active;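 active means mean inhibition above about 93%, with at least 55% of replicates each passing it, limit read from the data, passing the limit was not always enough; inconclusive means only one of those two conditions holds; inactive means neither condition holds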
IDH1 mut inh = inhibitors of human IDH1 R132H | IDH1 R132H reductase, diaphorase/resazurin fluorescence, 60 min | inhibition, % at 10 µM | 0.18% of 70,000 active | AID 624101; in the data active means inhibition above about 34%; inconclusive means no clear call, values can overlap the other calls; inactive means below about 11%;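 further: 0% = DMSO and 100% = no enzyme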
Target sequence (O75874 whole entry R132H): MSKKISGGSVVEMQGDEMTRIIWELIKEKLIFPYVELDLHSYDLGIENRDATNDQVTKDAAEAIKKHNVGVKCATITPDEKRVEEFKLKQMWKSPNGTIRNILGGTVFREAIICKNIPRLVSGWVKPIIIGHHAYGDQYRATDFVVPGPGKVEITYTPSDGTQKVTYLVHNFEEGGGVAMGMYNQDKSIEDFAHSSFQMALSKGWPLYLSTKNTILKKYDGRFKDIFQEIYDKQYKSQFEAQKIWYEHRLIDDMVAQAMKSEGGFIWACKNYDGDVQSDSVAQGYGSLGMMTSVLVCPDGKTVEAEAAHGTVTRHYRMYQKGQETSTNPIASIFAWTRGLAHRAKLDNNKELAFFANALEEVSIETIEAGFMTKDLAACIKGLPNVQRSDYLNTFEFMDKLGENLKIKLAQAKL
T cruzi growth-2 = blocks T. cruzi growth in NIH3T3 host cells; T. cruzi beta-gal in NIH3T3, GalScreen luminescence, 90 h; 72% of 5,600 active; AID 651739; inhibition, % at 8.35 µM; shares compounds with T cruzi growth-1;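 active means mean replicate inhibition above about 95% and at least 55% of replicates individually reaching it, limit read from the data; inconclusive means only one of the two criteria is met; inactive means neither criterion is met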
T cruzi growth-3 = Trypanosoma cruzi proliferation inhibition; shares compounds with T cruzi growth-1; T. cruzi beta-gal in NIH3T3, GalScreen luminescence, 90 h; inhibition, % at 2.09 µM; 21% of 5,600 active; AID 651740;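 active means mean inhibition above about 95%, with at least 55% of replicates also reaching it, limit read from the data; inconclusive means meets just one of the two conditions; inactive means meets neither condition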;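 further: plate controls were neutral control median for no effect and positive control median for full effect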
3T3 cytotox = NIH/3T3 (mouse) viability loss; shares compounds with T cruzi growth-1; NIH/3T3 viability, CellTiter-Glo ATP luminescence, 90 h; cytotoxicity (signal decrease), % at 8.35 µM; 14% of 5,600 active;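 active means mean signal decrease across replicates above about 35% based on untreated-well scatter, with enough replicates individually passing, limit read from the data; inconclusive means no rule stated though some were filed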;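 further: 0% = median of neutral control wells and 100% = median of positive control wells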
NIH3T3 tox 2 = NIH/3T3 (mouse) viability loss. inhibition, % at 24.9 µM. 56% of 5,600 active. NIH/3T3 viability, CellTiter-Glo ATP luminescence, 90 h. AID 651744. shares compounds with T cruzi growth-1;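 active means mean loss of cell viability signal at or above a set limit, and enough replicates individually reaching it; inconclusive means meets only the mean limit or only the replicate share; inactive means meets neither condition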;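 further: 0% = median of neutral control wells and 100% = median of positive control wells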
Starred values were filed as active, the others as inactive; ? = inconclusive; . = no result given; ! = a repeat was not active.

SMILES | GASC1 inh | T cruzi growth-1 | IDH1 mut inh | T cruzi growth-2 | T cruzi growth-3 | 3T3 cytotox | NIH3T3 tox 2
N#C[C@H]1[C@H](c2ccc(C#CC3CC3)cc2)[C@H](CO)N1C(=O)Cc1ccccn1 | 1.3 | 105.4* | . | 104.4* | 74.3 | -3.4 | 3.4
C[C@@H]1CN([C@@H](C)CO)C(=O)c2cc(NS(=O)(=O)c3ccc(F)cc3)ccc2O[C@@H](C)CCCCO[C@H]1CN(C)S(=O)(=O)c1ccc(Cl)cc1 | 0.4 | 105.7 | 0.1 | . | . | . | .
COc1cccc(-c2cc(C(F)(F)F)n3nc(C(=O)Nc4cc(C)nn4-c4ccccc4)cc3n2)c1 | . | . | -0.5 | . | . | . | .
O=C(Nc1ccc(Cl)cc1Cl)NC(Cc1ccc(O)cc1)C(=O)O (centres undefined) | . | . | 2.0 | . | . | . | .
O=c1c2c(nc(NCCCO)n1Cc1ccccc1)-c1ccccc1CC21CCCC1 | . | . | -0.3 | . | . | . | .
Cc1cccc(S(=O)(=O)N2C[C@H](O)COC[C@@H]3O[C@@H](CC(=O)Nc4ccc(-c5ccccc5)cc4)CC[C@H]32)c1 | -1.6 | 111.3* | . | 96.8* | ? | 59.7* | 78.4*
C/C=C/C1=CC(=O)[C@H](O)[C@H]1O | . | . | 0.1 | . | . | . | .
COc1ccc(S(=O)(=O)N(C)C[C@H]2Oc3cc(C#CC4CC4)ccc3S(=O)(=O)N([C@H](C)CO)C[C@H]2C)cc1 | -0.4 | 106.5* | . | 107.6* | 92.5 | 23.5 | 58.9*
CO[C@H]1CN(C)C(=O)c2ccc(NS(=O)(=O)c3cccc(Cl)c3)cc2OC[C@H](C)NC[C@@H]1C | -1.0 | . | . | . | . | . | .
CC1OC(Oc2cc(O)c(C3OC(C)C(O)C(O)C3O)c3oc(-c4ccc(O)cc4)cc(=O)c23)C(O)C(O)C1O (centres undefined) | . | . | 1.0 | . | . | . | .
Cc1ccc(S(=O)(=O)Nc2ccc3c(c2)C(=O)N([C@@H](C)CO)C[C@H](C)[C@@H](CN(C)Cc2ccc(Cl)c(Cl)c2)O3)cc1 | 5.3 | 92.4 | 0.3 | . | . | . | .
CCC(=O)N(C)C[C@@H]1Oc2cc(C#CCC3CCCC3)ccc2S(=O)(=O)N([C@H](C)CO)C[C@@H]1C | 1.5 | 105.4* | -0.6 | 107.0* | 86.6 | 4.5 | 97.3*
Cc1cccc(S(=O)(=O)N(C)C[C@H]2OCc3ccccc3-c3c(n(C)c4ccccc34)C(=O)N([C@H](C)CO)C[C@H]2C)c1 | -0.8 | 90.5 | -1.8 | . | . | . | .
O=C(C[C@@H]1CC[C@H]2[C@@H](COC[C@@H](O)CN2S(=O)(=O)c2ccccc2)O1)Nc1ccccc1 | 0.4 | -13.9 | . | . | . | . | .
O=S(=O)(c1ccccc1)N1C[C@H]2[C@@H](c3ccccc31)[C@@H](CO)N2Cc1ccc(F)cc1 | -0.6 | 84.0 | . | . | . | . | .
C[C@@H]1CN([C@@H](C)CO)C(=O)c2cc(NC(=O)Nc3ccc4c(c3)OCO4)ccc2O[C@@H](C)CCCCO[C@@H]1CN(C)Cc1ccc(C(F)(F)F)cc1 | 15.2 | 94.0 | . | . | . | . | .
C[C@@H]1CN([C@@H](C)CO)C(=O)CCCn2cc(nn2)CO[C@H]1CN(C)S(=O)(=O)c1ccc2ccccc2c1 | -0.6 | 124.7*! | . | 54.6 | 1.4 | -6.2 | 6.1
C[C@@H]1CCCCO[C@H](CN(C)C(=O)Cc2ccccc2)[C@H](C)CN([C@H](C)CO)C(=O)c2cc(NC(=O)Nc3ccc(F)cc3)ccc2O1 | -1.2 | 103.1* | 1.5 | 106.7* | 108.0* | -20.6 | 1.8
Cc1noc(C)c1S(=O)(=O)N(C)C[C@H]1OCCCC[C@H](C)Oc2ccc(NC(=O)Nc3cccc4ccccc34)cc2C(=O)N([C@H](C)CO)C[C@H]1C | -1.3 | . | 1.3 | . | . | . | .
C/C=C/c1ccc([C@@H]2[C@H](CO)N3CCCCN(C(=O)Nc4ccccc4F)C[C@@H]23)cc1 | -0.8 | 63.4 | . | . | . | . | .
Cn1c(SCC(=O)Nc2cccc(C(=O)O)c2)nnc1-c1ccccc1 | . | . | 0.2 | . | . | . | .
CCn1c(SCc2nc(-c3cccs3)no2)nnc1-c1cccs1 | . | . | 2.8 | . | . | . | .
C/C=C/c1ccc([C@H]2[C@@H](CO)N3CCCCN(C(=O)Nc4ccccc4F)C[C@H]23)cc1 | 0.4 | 97.3* | . | 99.7* | 52.0 | 8.8 | 70.0*
CN1c2ccc(Br)cc2[C@@H]2[C@@H](CCN2S(=O)(=O)c2ccccc2F)[C@H]1CO | 0.7 | 58.3 | . | . | . | . | .
CC(C)NC(=O)N1CCCCN2[C@H](CO)[C@H](c3ccc(C#Cc4ccccc4)cc3)[C@@H]2C1 | -1.1 | 114.7* | . | 108.9* | 56.5 | 41.5* | 62.2*
SMILES | GASC1 inh | T cruzi growth-1 | IDH1 mut inh | T cruzi growth-2 | T cruzi growth-3 | 3T3 cytotox | NIH3T3 tox 2
COc1ccc(NC(=O)Nc2ccc3c(c2)C(=O)N([C@@H](C)CO)C[C@H](C)[C@H](CN(C)C)OCCCC[C@H](C)O3)cc1 | 0.2 | 96.1* | . | 64.1 | -39.3 | -10.3 | 3.6
O=C(c1ccc(F)cc1)N1CCCCN2[C@@H](CO)[C@@H](c3ccc(-c4ccc(F)cc4)cc3)[C@@H]2C1 | . | 51.0 | . | . | . | . | .
Cc1ccc(S(=O)(=O)Nc2ccc3c(c2)C(=O)N([C@@H](C)CO)C[C@H](C)[C@@H](CN(C)S(=O)(=O)c2ccc(C)cc2)OCCCC[C@@H](C)O3)cc1 | -0.5 | 101.9* | -5.0 | 105.3* | 73.0 | 7.1 | 5.2
CCCC#Cc1ccc2c(c1)O[C@@H](CN(C)S(=O)(=O)c1cccc(F)c1)[C@@H](C)CN([C@H](C)CO)S2(=O)=O | -1.3 | 124.5* | -1.9 | 103.6* | 85.0 | 17.4 | 19.1
C/C=C/C1C2OC3=C(C(=O)OC3(C)O)C(=O)C1(C)C1CC(O)C(C)CC1C2O (centres undefined) | . | . | 0.1 | . | . | . | .
COCCNC(=O)c1c(NC(=O)c2ccccc2C)sc2c1CCCC2 | . | . | -1.0 | . | . | . | .
C[C@H]1CN([C@@H](C)CO)C(=O)c2cc(C#Cc3cccc(F)c3)cnc2O[C@@H]1CN(C)C(=O)c1ccccc1F | -1.0 | 109.9* | -0.1 | 100.5* | 27.8 | -19.6 | 0.5
Cc1cccc(-c2ccc([C@H]3[C@H](CO)N4CCCCN(C(=O)c5ccncc5)C[C@@H]34)cc2)c1 | -1.3 | 67.6 | . | . | . | . | .
CC(=O)c1cccc(NC(=O)CN(C)S(=O)(=O)c2ccc(F)cc2)c1 | . | . | -0.1 | . | . | . | .
O=C(O)CCC(NC(=O)c1ccc(I)cc1)C(=O)O (centres undefined) | . | . | -0.1 | . | . | . | .
O=C(Cn1cnc2scc(-c3ccccc3)c2c1=O)Nc1ccc(Oc2ccccc2)cc1 | . | . | 0.3 | . | . | . | .
COc1cccc(NC(=O)N2[C@@H](CO)[C@H](c3ccccc3)[C@@H]2CNC(C)C)c1 | 1.9 | 102.3* | . | 100.9* | 41.8 | -17.7 | -13.1
COC(=O)c1cc(C(=O)NCc2ccco2)cc([N+](=O)[O-])c1 | . | . | 0.0 | . | . | . | .
CN1c2ccc(-c3ccc(F)cc3)cc2[C@H]2[C@H](CCN2C(=O)C2CCOCC2)[C@@H]1CO | 1.1 | 102.4* | . | 104.2* | 69.0 | -3.3 | -0.1
C[C@@H]1CN([C@@H](C)CO)C(=O)c2cc(NS(=O)(=O)c3ccccc3)ccc2O[C@@H](C)CCCCO[C@H]1CN(C)Cc1ccccc1 | -0.9 | . | 2.1 | . | . | . | .

Bioassay records: PubChem BioAssay, Broad Institute
